How the values were obtained:
Neprilysin = target: T1, Neprilysin (Rattus norvegicus, UniProt P07861); assay: In vitro inhibition of rat neutral endopeptidase
T1 sequence (P07861 whole entry): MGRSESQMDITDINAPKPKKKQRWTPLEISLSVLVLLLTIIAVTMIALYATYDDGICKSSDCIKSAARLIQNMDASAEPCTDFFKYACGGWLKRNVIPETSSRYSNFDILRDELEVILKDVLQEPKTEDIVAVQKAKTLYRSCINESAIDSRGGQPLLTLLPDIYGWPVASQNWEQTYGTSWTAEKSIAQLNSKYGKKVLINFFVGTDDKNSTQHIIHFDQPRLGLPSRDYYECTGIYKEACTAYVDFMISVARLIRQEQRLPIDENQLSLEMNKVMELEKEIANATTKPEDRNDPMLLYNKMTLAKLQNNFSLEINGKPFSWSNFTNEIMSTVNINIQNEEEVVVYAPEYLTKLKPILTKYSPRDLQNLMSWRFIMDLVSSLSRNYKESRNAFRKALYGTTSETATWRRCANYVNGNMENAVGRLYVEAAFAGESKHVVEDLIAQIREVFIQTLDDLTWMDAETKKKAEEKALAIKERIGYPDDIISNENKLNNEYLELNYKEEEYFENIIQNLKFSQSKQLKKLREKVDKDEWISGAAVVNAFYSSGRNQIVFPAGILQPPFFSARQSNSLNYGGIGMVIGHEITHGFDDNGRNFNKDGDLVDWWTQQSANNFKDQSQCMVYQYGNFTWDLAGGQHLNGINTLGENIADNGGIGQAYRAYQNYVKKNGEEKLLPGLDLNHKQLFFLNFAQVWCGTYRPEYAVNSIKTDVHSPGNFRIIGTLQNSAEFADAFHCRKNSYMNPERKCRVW

[1] = target: T2, Endothelin-converting enzyme 1 (Homo sapiens, UniProt P42892); assay: In Vitro inhibition of recombinant human endothelin converting enzyme-1
T2 sequence (P42892 whole entry): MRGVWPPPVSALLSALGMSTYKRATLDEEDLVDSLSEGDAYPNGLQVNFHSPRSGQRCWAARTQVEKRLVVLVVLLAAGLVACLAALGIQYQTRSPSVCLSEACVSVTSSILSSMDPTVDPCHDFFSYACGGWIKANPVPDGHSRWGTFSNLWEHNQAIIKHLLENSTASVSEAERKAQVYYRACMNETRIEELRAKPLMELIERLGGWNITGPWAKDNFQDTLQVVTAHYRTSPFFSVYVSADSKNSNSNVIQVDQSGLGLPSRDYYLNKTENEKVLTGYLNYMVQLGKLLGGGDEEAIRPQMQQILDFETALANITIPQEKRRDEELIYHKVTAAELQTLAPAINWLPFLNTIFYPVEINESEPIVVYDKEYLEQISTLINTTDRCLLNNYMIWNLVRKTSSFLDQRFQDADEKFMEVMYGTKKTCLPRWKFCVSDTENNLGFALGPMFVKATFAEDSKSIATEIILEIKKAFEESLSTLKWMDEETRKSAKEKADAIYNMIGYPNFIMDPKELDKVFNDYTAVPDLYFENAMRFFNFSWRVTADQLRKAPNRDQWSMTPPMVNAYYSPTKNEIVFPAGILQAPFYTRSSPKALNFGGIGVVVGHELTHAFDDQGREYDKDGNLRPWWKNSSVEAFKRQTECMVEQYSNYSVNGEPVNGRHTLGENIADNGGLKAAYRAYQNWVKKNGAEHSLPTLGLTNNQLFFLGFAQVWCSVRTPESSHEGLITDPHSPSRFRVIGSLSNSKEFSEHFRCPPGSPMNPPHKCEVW
Summary of the method: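 Enzyme was human recombinant ECE-1a from membranes of CHO cells expressing it. The IC50 was determined by the assay method of earlier work.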

[2] = target: T3, Endothelin-converting enzyme 1 (Homo sapiens) (UniProt P42892); assay: Inhibition of Endothelin-converting enzyme 1 activity at a concentration of 1 uM
T3 sequence (whole entry): T2 sequence (P42892 whole entry)
Summary of the method: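 Human recombinant ECE-1a came from CHO cell membranes. Activity was measured with test compound at 1 µM and expressed as percent inhibition.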

[3] = Selectivity ratio of IC50 NEP/IC50 ECE
Summary of the method: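 ECE selectivity was the ratio of IC50 against rat kidney cortex NEP 24.11 to IC50 against CHO-membrane human recombinant ECE-1a.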

| Compound | IC50 (Neprilysin) [nM] | IC50 [1] [nM] | inhibition [2] [%] | Selectivity [3] |
| --- | --- | --- | --- | --- |
| NCCCCC(N[C@@H](Cc1ccc2c(c1)oc1ccccc12)C(=O)O)P(=O)(O)O (stereo in doubt; 40o') [listing 1 of 2 here] | > 100000 | 97 |  |  |
| NCCCC(N[C@@H](Cc1ccc2c(c1)oc1ccccc12)C(=O)O)P(=O)(O)O (stereo in doubt; 40r') |  |  | 29 |  |
| CC(N[C@@H](Cc1ccc2c(c1)oc1ccccc12)C(=O)O)P(=O)(O)O (stereo in doubt; 40u) [listing 1 of 2 here] | 28000 | 96 |  |  |
| CC(N[C@@H](Cc1ccc2c(c1)oc1ccccc12)C(=O)O)P(=O)(O)O (stereo in doubt; 40u) [listing 2 of 2 here] |  |  | 88 | 292 |
| O=P(O)(O)CN[C@@H](CC#Cc1ccccc1F)c1nnn[nH]1 | 14 |  |  | 0.1 |
| COc1cc(OC)c(OC)cc1CCC(N[C@@H](Cc1ccc2c(c1)oc1ccccc12)C(=O)O)P(=O)(O)O (stereo in doubt; 40j') |  |  | 38 |  |
| COc1ccc(CCC(N[C@@H](Cc2ccc3c(c2)oc2ccccc23)C(=O)O)P(=O)(O)O)cc1OC (stereo in doubt; 40f ') [listing 1 of 2 here] |  | 890 |  |  |
| O=C(O)[C@H](Cc1ccc2c(c1)oc1ccccc12)NC(CCc1cccc2ccccc12)P(=O)(O)O (stereo in doubt; 40b') [listing 1 of 2 here] |  | 1800 |  |  |
| CC(NC(=O)[C@H](Cc1ccc2c(c1)oc1ccccc12)NCP(=O)(O)O)C(=O)O (stereo partly specified) | 1640 |  | 35 |  |
| O=C(O)[C@H](Cc1ccc2c(c1)oc1ccccc12)NC(CCc1cccc2ccccc12)P(=O)(O)O (stereo in doubt; 40b') [listing 2 of 2 here] |  |  | 34 |  |
| O=C(O)[C@H](Cc1ccc2c(c1)oc1ccccc12)NC(CCc1cccc2cccnc12)P(=O)(O)O (stereo in doubt; 40m') [listing 1 of 2 here] |  |  | 94 | 4210 |
| CC(C)C[C@H](NP(=O)(O)O[C@@H]1O[C@@H](C)[C@H](O)[C@@H](O)[C@H]1O)C(=O)N[C@@H](Cc1c[nH]c2ccccc12)C(=O)O [PHOSPHORAMIDON] | 30 |  |  |  |
| O=C(O)[C@H](Cc1ccc2c(c1)oc1ccccc12)NC(CCc1cccc2ccccc12)P(=O)(O)O (stereo in doubt; 40a') [listing 1 of 2 here] |  |  | 95 | 574 |
| O=P(O)(O)C(CCc1cccc2ccccc12)N[C@@H](Cc1ccc(-c2ccccc2)cc1)c1nnn[nH]1 (stereo partly specified) | 5 |  |  | 0.29 |
| O=P(O)(O)C(CCc1cccc2ccccc12)N[C@@H](Cc1ccc2c(c1)oc1ccccc12)c1nnn[nH]1 (stereo in doubt; 43b') [listing 1 of 2 here] |  |  | 73 | 29 |
| COc1ccc(CCC(N[C@@H](Cc2ccc3c(c2)oc2ccccc23)C(=O)O)P(=O)(O)O)cc1OC (stereo in doubt; 40f ') [listing 2 of 2 here] |  |  | 58 |  |
| O=C(O)[C@H](Cc1ccc2c(c1)oc1ccccc12)NC(CCc1cccc2cccnc12)P(=O)(O)O (stereo in doubt; 40n') [listing 1 of 2 here] |  |  | 78 | 240 |
| O=C(O)[C@H](Cc1ccc2c(c1)oc1ccccc12)NC(CCc1cccc2cccnc12)P(=O)(O)O (stereo in doubt; 40m') [listing 2 of 2 here] | 59000 | 14 |  |  |
| O=C(O)CNC(=O)C(CS)Cc1ccccc1 (stereo unspecified) [THIORPHAN] |  | > 100000 |  |  |
| COc1cc(OC)c(OC)cc1CCC(N[C@@H](Cc1ccc2c(c1)oc1ccccc12)C(=O)O)P(=O)(O)O (stereo in doubt; 40i') [listing 1 of 2 here] | > 10000 | 40 |  |  |
| COc1ccc(CCC(N[C@@H](Cc2ccc3c(c2)oc2ccccc23)C(=O)O)P(=O)(O)O)c(OC)c1OC (stereo in doubt; 40l') [listing 1 of 2 here] |  |  | 64 |  |
| O=C(O)[C@H](Cc1ccc2c(c1)oc1ccccc12)NC(CCc1cccc2cccnc12)P(=O)(O)O (stereo in doubt; 40n') [listing 2 of 2 here] | 48000 | 200 |  |  |
| O=P(O)(O)C(CCc1cccc2ccccc12)N[C@@H](Cc1ccc2c(c1)oc1ccccc12)c1nnn[nH]1 (stereo in doubt; 43b') [listing 2 of 2 here] | 13000 | 440 |  |  |

| Compound | IC50 (Neprilysin) [nM] | IC50 [1] [nM] | inhibition [2] [%] | Selectivity [3] |
| --- | --- | --- | --- | --- |
| NCCCCC(N[C@@H](Cc1ccc2c(c1)oc1ccccc12)C(=O)O)P(=O)(O)O (stereo in doubt; 40p') |  |  | 19 |  |
| O=C(NCCc1ccccc1)[C@H](Cc1ccc2c(c1)oc1ccccc12)NCP(=O)(O)O |  |  | 29 |  |
| O=C(NCCc1ccc(-c2ccccc2)cc1)[C@H](Cc1ccc2c(c1)oc1ccccc12)NCP(=O)(O)O |  |  | 5 |  |
| COc1cccc(CCC(N[C@@H](Cc2ccc3c(c2)oc2ccccc23)C(=O)O)P(=O)(O)O)c1OC (stereo in doubt; 40c) [listing 1 of 2 here] | 24000 | 19 |  |  |
| COc1ccc(CCC(N[C@@H](Cc2ccc3c(c2)oc2ccccc23)C(=O)O)P(=O)(O)O)c(OC)c1OC (stereo in doubt; 40k') [listing 1 of 2 here] |  |  | 91 | 428 |
| NCCCCC(N[C@@H](Cc1ccc2c(c1)oc1ccccc12)C(=O)O)P(=O)(O)O (stereo in doubt; 40o') [listing 2 of 2 here] |  |  | 84 | > 1030 |
| COc1cccc(CCC(N[C@@H](Cc2ccc3c(c2)oc2ccccc23)C(=O)O)P(=O)(O)O)c1OC (stereo in doubt; 40d') |  |  | 85 | 58 |
| COc1ccc(CCC(N[C@@H](Cc2ccc3c(c2)oc2ccccc23)C(=O)O)P(=O)(O)O)c(OC)c1OC (stereo in doubt; 40k') [listing 2 of 2 here] | 15000 | 35 |  |  |
| CC(N[C@@H](Cc1ccc2c(c1)oc1ccccc12)C(=O)O)P(=O)(O)O (stereo in doubt; 40v) [listing 1 of 2 here] | 47000 | 180 |  |  |
| CC(N[C@@H](Cc1ccc2c(c1)oc1ccccc12)C(=O)O)P(=O)(O)O (stereo in doubt; 40v) [listing 2 of 2 here] |  |  | 81 | 261 |
| CC(C)C[C@H](NC(=O)[C@H](CC#Cc1ccc(F)cc1F)NCP(=O)(O)O)C(=O)N[C@@H](C)C(=O)O | 5800 |  |  | 725 |
| COc1ccc(CCC(N[C@@H](Cc2ccc3c(c2)oc2ccccc23)C(=O)O)P(=O)(O)O)cc1OC (stereo in doubt; 40e') [listing 1 of 2 here] | > 10000 | 29 |  |  |
| COc1cccc(CCC(N[C@@H](Cc2ccc3c(c2)oc2ccccc23)C(=O)O)P(=O)(O)O)c1OC (stereo in doubt; 40c) [listing 2 of 2 here] |  |  | 95 | 1260 |
| O=P(O)(O)C(CCc1cccc2ccccc12)N[C@@H](Cc1ccc2c(c1)oc1ccccc12)c1nnn[nH]1 (stereo in doubt; 43a') [listing 1 of 2 here] | 210 | 2.6 |  |  |
| COc1ccc(CCC(N[C@@H](Cc2ccc3c(c2)oc2ccccc23)C(=O)O)P(=O)(O)O)c(OC)c1OC (stereo in doubt; 40l') [listing 2 of 2 here] |  | 520 |  |  |
| O=C(O)[C@H](Cc1ccc2c(c1)oc1ccccc12)NC(CCc1cccc2ccccc12)P(=O)(O)O (stereo in doubt; 40a') [listing 2 of 2 here] | 13800 | 24 |  |  |
| COc1cc(OC)c(OC)cc1CCC(N[C@@H](Cc1ccc2c(c1)oc1ccccc12)C(=O)O)P(=O)(O)O (stereo in doubt; 40i') [listing 2 of 2 here] |  |  | 91 | > 250 |
| CC(C)C[C@H](NC(=O)[C@H](CC#Cc1ccc(F)cc1F)NCP(=O)(O)O)C(=O)O | 6700 |  |  | 131 |
| O=C(O)CNC(=O)[C@H](Cc1ccc2c(c1)oc1ccccc12)NCP(=O)(O)O | > 10000 |  | 43 |  |
| COc1ccc(CCC(N[C@@H](Cc2ccc3c(c2)oc2ccccc23)C(=O)O)P(=O)(O)O)cc1OC (stereo in doubt; 40e') [listing 2 of 2 here] |  |  | 93 | > 345 |
| O=P(O)(O)C(CCc1cccc2ccccc12)N[C@@H](Cc1ccc2c(c1)oc1ccccc12)c1nnn[nH]1 (stereo in doubt; 43a') [listing 2 of 2 here] |  |  | 98 | 81 |
| NCCCC(N[C@@H](Cc1ccc2c(c1)oc1ccccc12)C(=O)O)P(=O)(O)O (stereo in doubt; 40q') |  |  | 73 |  |

Source: ChEMBL document CHEMBL1133584, “Potent and selective non-peptidic inhibitors of endothelin-converting enzyme-1 with sustained duration of action” (J Med Chem, 2000)
